According to ChEMBL document CHEMBL5316295, “Systematic Design of Adenosine Analogs as Inhibitors of a Clostridioides difficile-Specific DNA Adenine Methyltransferase Required for Normal Sporulation and Persistence” (J Med Chem, 2023):
The source made the active and inactive calls.

Key:
[1] = target: METTL5-TRM112 (Homo sapiens) (UniProt Q9UI30+Q9NRN9); experiment: Inhibition of human METTL5/TRM112 using 5'-UCG UAA CAA GGU UU-3' as substrate and SAM as cosubstrate at 10 uM incubated for 1 hr; type: protein-complex assay
Method in brief: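 Enzyme 0.1 μM with 5 μM RNA, 30 μM SAM and 10 μM inhibitor at ~22 °C in 50 mM Tris–HCl pH 7.5, 100 mM NaCl, 1 mM DTT, 0.25% DMSO. PCIF1 run 15 min with capped RNA; MettL5-Trm112 run 1 h with ssRNA.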

[2] = target: T1, DNA adenine methylase (Escherichia coli K-12) (UniProt P0AEE8); experiment: Inhibition of Escherichia coli Dam using 5'-CCG CGG ATC CTG CT-3' and 3'-GGC GCC TAG GAC GA-5' as substrate and SAM as cosubstrate at 10 uM incubated for 5 mins
T1 sequence (whole entry): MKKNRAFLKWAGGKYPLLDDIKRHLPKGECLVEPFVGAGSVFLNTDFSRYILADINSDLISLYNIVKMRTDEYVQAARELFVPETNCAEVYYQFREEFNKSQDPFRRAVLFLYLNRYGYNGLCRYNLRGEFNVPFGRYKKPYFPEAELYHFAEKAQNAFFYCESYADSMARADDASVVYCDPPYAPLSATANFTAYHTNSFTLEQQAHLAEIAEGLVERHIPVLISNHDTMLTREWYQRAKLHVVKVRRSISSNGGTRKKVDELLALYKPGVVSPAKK
Method in brief: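 Conditions were enzyme 0.1 μM, DNA 5 μM, SAM 30 μM, inhibitor 10 μM, at ~22 °C in 50 mM Tris–HCl pH 7.5, 100 mM NaCl, 1 mM DTT, 0.25% DMSO, run 5 min. Substrate and SAM levels were above K_M.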

[3] = target: Histone-lysine N-methyltransferase EZH2 (Homo sapiens) (UniProt Q15910); experiment: Inhibition of EZH2 (unknown origin) using chicken core histone as substrate and 3H-SAM as cosubstrate at 10 uM pretreated with compound for 20 mins in presence of chicken core histone followed by cosubstrate addition and measured after 1 hr; settings: time 80.0 min
Chain of Histone-lysine N-methyltransferase EZH2 (Homo sapiens) (Q15910 whole entry, looked up): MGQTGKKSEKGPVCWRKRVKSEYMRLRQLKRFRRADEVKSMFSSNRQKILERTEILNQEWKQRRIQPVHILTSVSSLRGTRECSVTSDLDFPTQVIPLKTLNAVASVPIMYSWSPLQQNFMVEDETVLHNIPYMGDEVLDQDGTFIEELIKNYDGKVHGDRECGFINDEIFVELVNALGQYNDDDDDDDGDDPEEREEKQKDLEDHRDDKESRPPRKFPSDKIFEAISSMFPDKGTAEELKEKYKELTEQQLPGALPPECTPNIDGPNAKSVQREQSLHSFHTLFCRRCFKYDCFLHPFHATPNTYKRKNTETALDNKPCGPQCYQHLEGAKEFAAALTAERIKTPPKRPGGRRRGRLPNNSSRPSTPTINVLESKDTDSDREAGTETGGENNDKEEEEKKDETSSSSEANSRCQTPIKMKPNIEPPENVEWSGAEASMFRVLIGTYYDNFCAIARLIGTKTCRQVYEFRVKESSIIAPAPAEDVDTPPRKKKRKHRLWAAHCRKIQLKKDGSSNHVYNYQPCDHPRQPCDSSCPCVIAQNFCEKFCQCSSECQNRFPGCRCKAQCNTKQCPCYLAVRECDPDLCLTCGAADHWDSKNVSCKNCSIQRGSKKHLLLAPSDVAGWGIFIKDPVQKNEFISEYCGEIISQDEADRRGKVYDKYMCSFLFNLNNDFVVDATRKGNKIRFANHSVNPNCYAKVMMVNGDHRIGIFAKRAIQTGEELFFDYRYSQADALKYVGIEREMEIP
Method in brief: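 Enzymes (DOT1L 1 nM; EZH2, G9a, PRMT1 5 nM) mixed with substrate (0.05 mg/mL oligonucleosomes for DOT1L; 0.05 mg/mL core histone for EZH2; 5 μM H3 1–21 peptide for G9a; 5 μM H4 for PRMT1). Compound (10 μM) added for 20 min at room temperature, then 1 μM ³H-SAM for 1 h at 30 °C; filter-paper read-out. Triplicates, mean ± SD.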

[4] = target: T2, RNA N(6)-adenosine-methyltransferase METTL16 (Homo sapiens) (UniProt Q86W50); experiment: Inhibition of human METTL16 using 5'-GGUUGGCGUAGGCUACAGAGAAGCCAACC-3' as substrate and SAM as cosubstrate at 10 uM incubated for 15 mins
T2 sequence (whole entry): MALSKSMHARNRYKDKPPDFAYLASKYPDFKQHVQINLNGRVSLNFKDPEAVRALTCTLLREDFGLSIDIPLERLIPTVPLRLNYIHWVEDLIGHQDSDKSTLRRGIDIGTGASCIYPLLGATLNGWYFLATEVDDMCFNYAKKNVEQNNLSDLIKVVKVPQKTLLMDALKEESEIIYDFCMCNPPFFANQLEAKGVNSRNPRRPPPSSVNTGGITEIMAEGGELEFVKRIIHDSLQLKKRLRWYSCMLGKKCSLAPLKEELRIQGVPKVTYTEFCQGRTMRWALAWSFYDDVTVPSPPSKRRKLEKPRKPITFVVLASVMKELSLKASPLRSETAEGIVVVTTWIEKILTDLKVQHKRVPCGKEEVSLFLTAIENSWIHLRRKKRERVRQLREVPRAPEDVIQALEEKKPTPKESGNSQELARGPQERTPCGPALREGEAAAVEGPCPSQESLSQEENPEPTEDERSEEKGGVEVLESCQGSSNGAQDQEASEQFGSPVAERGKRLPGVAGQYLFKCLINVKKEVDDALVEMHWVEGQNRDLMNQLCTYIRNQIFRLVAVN
Method in brief: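 Under CamA buffer conditions (30 μM SAM) the assay ran 15 min with ssRNA hairpin substrate and 10 μM inhibitor. A separate condition used 0.4 μM enzyme, 5 μM RNA, 160 μM SAM in 20 mM Tris–HCl pH 8.0, 400 mM NaCl, 1 mM DTT, 0.25% DMSO for 30 min.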

Measured: inhibition

OC[C@H]1O[C@@H](n2cnc3c(NCCCc4ccc(O)cc4)ncnc32)[C@H](O)[C@@H]1O
inactive: all assays above

CC(C)(C)OC(=O)N1CCC(CCNc2ncnc3c2ncn3[C@@H]2O[C@H](CO)[C@@H](O)[C@H]2O)CC1
inactive: all assays above

CC(C)(C)OC(=O)N1CCC(CCCNc2ncnc3c2ncn3[C@@H]2O[C@H](CO)[C@@H](O)[C@H]2O)CC1
inactive: all assays above
